# Reference: ChEMBL document CHEMBL2396536, “Curcuminoids block TGF-β signaling in human breast cancer cells and limit osteolysis in a murine model of breast cancer bone metastasis” (J Nat Prod, 2013)
# The source made the active and inactive calls. The calls are words filed in the database; no cut-off is given here.
# Tested on: MDA-MB-231
# Test: Inhibition of osteolytic bone metastases in human MDA-MB-231 cells xenografted in athymic nude mouse left cardiac ventricle assessed as effect on tumor burden at 25 to 50 mg/kg, ip administered every other day for 3 weeks by histological analysis
# Assay type: functional, organism-based
# Conditions: Heart left ventricle
# Summary of the method: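 Intracardiac MDA-MB-231 model in female nude mice, dosed ip every other day for 21 days, n = 11/group. Hindlimbs harvested day 21, formalin-fixed and EDTA-decalcified. Tumor area measured blinded on mid-sagittal 5 μm H&E sections of tibiae and femora at 10x magnification.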
row,SMILES,inhibition
1,O=C(/C=C/c1ccc(O)cc1)CC(=O)/C=C/c1ccc(O)cc1 [BISDEMETHOXYCURCUMIN],inactive

# Tested on: Mus musculus
# Test: Toxicity in human MDA-MB-231 cells xenografted athymic nude mouse left cardiac ventricle assessed as effect on spleen weight at 25 mg/kg, ip administered every other day for 3 weeks (reference value: 0.134 +/- 0.02 gram)
# Assay type: organism-based
# Design: dose 25 mg/kg, route intraperitoneal
# Conditions: in vivo, 504 h
row,SMILES,Activity [g]
1,O=C(/C=C/c1ccc(O)cc1)CC(=O)/C=C/c1ccc(O)cc1 [BISDEMETHOXYCURCUMIN],0.129

# Tested on: Mus musculus
# Test: Toxicity in human MDA-MB-231 cells xenografted athymic nude mouse left cardiac ventricle assessed as effect on hematocrit at 50 mg/kg, ip administered every other day for 3 weeks (reference value: 30.2 +/- 1.5%)
# Assay type: organism-based, Heart
# Design: dose 50 mg/kg, route intraperitoneal
# Conditions: in vivo, 504 h
row,SMILES,Activity [%]
1,O=C(/C=C/c1ccc(O)cc1)CC(=O)/C=C/c1ccc(O)cc1 [BISDEMETHOXYCURCUMIN],31.1

# Tested on: MDA-MB-231
# Test: Inhibition of TGF-beta-induced PTHrP secretion in human MDA-MB-231 cells at 100 uM treated 4 hrs before TGF-beta challenge measured after 24 hrs by radioimmunoassay
# Assay type: functional, cell-based
# Conditions: not given
# Summary of the method: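 MDA-MB-231 plated at 5 × 10^4 cells/cm2 and held overnight in DMEM with 10% FBS. Pre-treated 4 h with compound (0.1–100 μM in methods; 0.1–300 μM in legend) in 2% FBS, then recombinant human TGF-β1 (5 ng/mL) or medium alone for 24 h. PTHrP measured in conditioned media by radioimmunoassay, n = 4 wells/group. IC50 from four-parameter logistic fit.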
row,SMILES,inhibition
1,O=C(/C=C/c1ccc(O)cc1)CC(=O)/C=C/c1ccc(O)cc1 [BISDEMETHOXYCURCUMIN],Active

# Tested on: Mus musculus
# Test: Toxicity in human MDA-MB-231 cells xenografted athymic nude mouse left cardiac ventricle assessed as effect on liver weight at 25 mg/kg, ip administered every other day for 3 weeks (reference value: 1 +/- 0.10 gram)
# Assay type: organism-based, Heart
# Design: dose 25 mg/kg, route intraperitoneal
# Conditions: in vivo, 504 h
row,SMILES,Activity [g]
1,O=C(/C=C/c1ccc(O)cc1)CC(=O)/C=C/c1ccc(O)cc1 [BISDEMETHOXYCURCUMIN],0.987

# Tested on: Mus musculus
# Test: Toxicity in human MDA-MB-231 cells xenografted athymic nude mouse left cardiac ventricle assessed as effect on white blood cells at 50 mg/kg, ip administered every other day for 3 weeks (reference value: 5.84 +/- 1.3 K/uL)
# Conditions: in vivo, 504 h
row,SMILES,Activity [K/uL]
1,O=C(/C=C/c1ccc(O)cc1)CC(=O)/C=C/c1ccc(O)cc1 [BISDEMETHOXYCURCUMIN],6.83

# Tested on: Mus musculus
# Test: Toxicity in human MDA-MB-231 cells xenografted athymic nude mouse left cardiac ventricle assessed as effect on spleen weight at 50 mg/kg, ip administered every other day for 3 weeks (reference value: 0.134 +/- 0.02 gram)
# Assay type: organism-based
# Design: dose 50 mg/kg, route intraperitoneal
# Conditions: in vivo, 504 h
row,SMILES,Activity [g]
1,O=C(/C=C/c1ccc(O)cc1)CC(=O)/C=C/c1ccc(O)cc1 [BISDEMETHOXYCURCUMIN],0.139

# Tested on: MDA-MB-231
# Test: Inhibition of osteolytic bone metastases in human MDA-MB-231 cells xenografted in athymic nude mouse left cardiac ventricle assessed as reduction in lytic bone lesion area at 25 to 50 mg/kg, ip administered every other day for 3 weeks measured on day 16 relative to control
# Assay type: functional, Heart left ventricle
# Conditions: dose mg/kg 25-50; route intraperitoneal
# Summary of the method: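 Four-week female athymic nude mice inoculated with 1 × 10^5 MDA-MB-231 cells in 0.1 mL PBS into the left cardiac ventricle. Dosed ip at 25 or 50 mg/kg or vehicle every other day from day 1 for 21 days, n = 11/group. Lytic lesion area quantified on radiographs on days 12, 16 and 21. Two-way ANOVA with Bonferroni.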
row,SMILES,inhibition (INH) [%]
1,O=C(/C=C/c1ccc(O)cc1)CC(=O)/C=C/c1ccc(O)cc1 [BISDEMETHOXYCURCUMIN],51

# Molecular target: Mothers against decapentaplegic homolog 3 (Homo sapiens) (UniProt P84022)
# Test: Inhibition of TGF-beta-induced Smad3 phosphorylation in human MDA-MB-231 cells treated 12 hrs before TGF-beta challenge measured after 1 hr by Western blotting
# Assay type: cell-based
# Conditions: not given
# Summary of the method: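 Subconfluent MDA-MB-231 pre-treated 12 h with compound (80 μM), then TGF-β (5 ng/mL) for 1 h. RIPA whole-cell lysates (18 μg) run on SDS-PAGE and transferred to PVDF. Probed with rabbit anti-phospho-Smad2, phospho-Smad3, phospho-p38 or Ets-1 (1:1000, overnight, 4 °C). β-actin used as loading control. Chemiluminescent detection; three independent experiments.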
# Chain of Mothers against decapentaplegic homolog 3 (Homo sapiens) (P84022 2-425 limits assumed): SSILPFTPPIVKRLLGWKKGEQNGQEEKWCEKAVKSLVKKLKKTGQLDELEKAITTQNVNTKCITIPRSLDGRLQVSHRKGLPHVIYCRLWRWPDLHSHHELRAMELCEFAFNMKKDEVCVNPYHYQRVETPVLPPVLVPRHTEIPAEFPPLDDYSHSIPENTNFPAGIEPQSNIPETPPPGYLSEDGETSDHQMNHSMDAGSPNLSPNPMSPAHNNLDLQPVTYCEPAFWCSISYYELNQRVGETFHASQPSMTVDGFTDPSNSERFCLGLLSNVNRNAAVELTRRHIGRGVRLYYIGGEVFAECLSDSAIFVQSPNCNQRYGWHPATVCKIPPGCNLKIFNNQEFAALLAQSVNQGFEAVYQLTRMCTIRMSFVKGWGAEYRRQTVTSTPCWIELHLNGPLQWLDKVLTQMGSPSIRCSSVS
row,SMILES,inhibition
1,O=C(/C=C/c1ccc(O)cc1)CC(=O)/C=C/c1ccc(O)cc1 [BISDEMETHOXYCURCUMIN],Active

# Tested on: MDA-MB-231
# Test: Inhibition of osteolytic bone metastases in human MDA-MB-231 cells xenografted in athymic nude mouse left cardiac ventricle assessed as reduction of bone-tumor interface at 50 mg/kg, ip administered every other day for 3 weeks
# Assay type: functional
# Conditions: MDA-MB-231, Heart left ventricle, 504 h, route intraperitoneal
# Summary of the method: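 Intracardiac MDA-MB-231 model in nude mice, dosed ip every other day for 21 days. Mid-sagittal tibia and femur sections TRAP-stained. TRAP+ multinucleated (>3 nuclei) cells counted at 40x along the tumor-bone interface. Expressed as osteoclasts per mm of interface.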
row,SMILES,inhibition in vivo at 50 mg/kg [%]
1,O=C(/C=C/c1ccc(O)cc1)CC(=O)/C=C/c1ccc(O)cc1 [BISDEMETHOXYCURCUMIN],48

# Tested on: Mus musculus
# Test: Toxicity in human MDA-MB-231 cells xenografted athymic nude mouse left cardiac ventricle assessed as effect on alanine aminotransferase at 50 mg/kg, ip administered every other day for 3 weeks (reference value: 7.04 +/- 2.2 U/L)
# Assay type: organism-based, Heart
# Design: dose 50 mg/kg, route intraperitoneal
# Conditions: in vivo, 504 h
row,SMILES,Activity [U/L]
1,O=C(/C=C/c1ccc(O)cc1)CC(=O)/C=C/c1ccc(O)cc1 [BISDEMETHOXYCURCUMIN],5.02

# Tested on: Mus musculus
# Test: Toxicity in human MDA-MB-231 cells xenografted athymic nude mouse left cardiac ventricle assessed as effect on bone-forming osteoblast cell at 25 to 50 mg/kg, ip administered every other day for 3 weeks
# Assay type: organism-based, Heart
# Design: dose 25-50 mg/kg, route intraperitoneal
# Conditions: in vivo, 504 h
row,SMILES,Activity
1,O=C(/C=C/c1ccc(O)cc1)CC(=O)/C=C/c1ccc(O)cc1 [BISDEMETHOXYCURCUMIN],Non-toxic

# Tested on: Mus musculus
# Test: Toxicity in human MDA-MB-231 cells xenografted athymic nude mouse left cardiac ventricle assessed as effect on platelets at 50 mg/kg, ip administered every other day for 3 weeks (reference value: 513 +/- 54 K/uL)
# Assay type: organism-based, Heart
# Design: dose 50 mg/kg, route intraperitoneal
# Conditions: in vivo, 504 h
row,SMILES,Activity [K/uL]
1,O=C(/C=C/c1ccc(O)cc1)CC(=O)/C=C/c1ccc(O)cc1 [BISDEMETHOXYCURCUMIN],589

# Tested on: MDA-MB-231
# Test: Inhibition of osteolytic bone metastases in human MDA-MB-231 cells xenografted in athymic nude mouse left cardiac ventricle assessed as improvement in body weight at 25 to 50 mg/kg, ip administered every other day for 3 weeks measured on day 16 relative to vehicle-treated control
# Assay type: functional, organism-based
# Conditions: Heart left ventricle
row,SMILES,Activity
1,O=C(/C=C/c1ccc(O)cc1)CC(=O)/C=C/c1ccc(O)cc1 [BISDEMETHOXYCURCUMIN],Active

# Tested on: MDA-MB-231
# Test: Inhibition of TGF-beta-induced Ets-1 expression in human MDA-MB-231 cells treated 12 hrs before TGF-beta challenge measured after 1 hr by Western blotting
# Conditions: not given
row,SMILES,inhibition
1,O=C(/C=C/c1ccc(O)cc1)CC(=O)/C=C/c1ccc(O)cc1 [BISDEMETHOXYCURCUMIN],Active
